Bioassay records as filed in PubChem BioAssay.
SENP8 block-1: SENP8 protease inhibitors, primary screen, biochemical, luminescence. Sentrin-specific protease 8 (Homo sapiens), Q96LD8. purified SENP8, Z-RLRGG-aminoluciferin cleavage. inhibition, % at 10 µM. 1.2% of 330,000 active. AID 2540, 2010; in the data active means inhibition above about 50%
Target sequence (Q96LD8 whole entry, looked up): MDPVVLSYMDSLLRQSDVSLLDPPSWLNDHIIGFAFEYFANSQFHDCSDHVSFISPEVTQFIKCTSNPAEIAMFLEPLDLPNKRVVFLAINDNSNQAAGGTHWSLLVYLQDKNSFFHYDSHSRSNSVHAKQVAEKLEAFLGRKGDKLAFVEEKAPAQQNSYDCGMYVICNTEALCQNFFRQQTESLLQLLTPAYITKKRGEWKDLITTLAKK
SENP1 inh: human SENP1 catalytic domain inhibitors, primary screen, biochemical, FRET, uHTS; recombinant SENP1 catalytic domain, CyPet-SUMO1-YPet FRET cleavage; 0.21% of 360,000 active; inhibition, % at 10 µM; Sentrin-specific protease 1 (Homo sapiens), Q9P0U3; AID 624204, 2012;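 active means inhibition at least 30% at 10 µM, raw YFP signal under a set limit, fluorescence ratio 0.5 to 1.5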;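 further: 0% = enzyme with DMSO and 100% = no enzyme wells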
Target sequence (Q9P0U3 419-644 limits assumed): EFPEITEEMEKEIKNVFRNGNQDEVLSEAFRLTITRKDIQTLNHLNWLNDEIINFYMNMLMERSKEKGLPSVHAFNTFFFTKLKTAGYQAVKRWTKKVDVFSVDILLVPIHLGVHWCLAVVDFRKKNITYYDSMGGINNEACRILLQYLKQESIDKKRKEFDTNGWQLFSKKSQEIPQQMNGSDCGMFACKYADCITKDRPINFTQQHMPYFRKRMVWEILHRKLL
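Assay system: hSENP1 catalytic domain, recombinant. Amount: SENP1 enzyme, 20 pM final. Schedule: 50 min reaction, RT, dark. Technique: FRET, CFP and YFP emission. Control set: no-enzyme wells low, DMSO-plus-enzyme wells high control.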
UCH37 inh: inhibitors of human UCH37 deubiquitinase, primary screen, biochemical, Ub-AMC cleavage, fluorescence; Ubiquitin carboxyl-terminal hydrolase isozyme L5 (Homo sapiens), Q9Y5K5; purified proteasome/UCH37; inhibition, % (no concentration beside the values); 0.33% of 330,000 active;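 active means mean inhibition over replicate wells above about 20%, limit read from the data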;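 further: 0% = compound-free wells with enzyme and 100% = wells lacking proteasome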
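assay system = human UCH37 enzyme supplied as purified proteasome complex | amount = proteasome at 0.15 nM in the dispensed enzyme solution | schedule = 30 min compound-proteasome preincubation then 25 min substrate reaction, room temperature | measured by = fluorescence, ex 355 nm, em 460 nm | benchmarks = no-proteasome wells (full inhibition) and compound-free wells (no inhibition)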
SENP8 block-2: human SENP8 protease inhibitors, primary screen, biochemical, fluorescence, Nedd8 protein substrate, uHTS | Sentrin-specific protease 8 (Homo sapiens), Q96LD8 | recombinant SENP8 | inhibition, % at 20 µM | 0.64% of 360,000 active; in the data active means inhibition mostly above about 40%, no sharp cut-off; inactive means mostly below about 27%
SENP6 inh: SENP6 protease inhibitors, primary screen, biochemical, luminescence, uHTS; AID 2599, 2010; 1.8% of 330,000 active; Sentrin-specific protease 6 (Homo sapiens), Q9GZR1; Recombinant SENP6 catalytic domain, aminoluciferin luminescence; inhibition, % at 10 µM;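 active means inhibition above about 50% at the single tested dose, limit read from the data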;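 further: plate controls were DMSO wells with enzyme for no effect and DMSO wells lacking enzyme for full effect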
SENP7 inh: SENP7 protease inhibitors, primary screen, biochemical, luminescence, uHTS; Sentrin-specific protease 7 (Homo sapiens), Q9BQF6; recombinant SENP7, Z-RLRGG-aminoluciferin luminescence, 40 min; inhibition, % at 5 µM; 1.5% of 330,000 active;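 active means inhibition above about 50% at the single test dose, limit read from the data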;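 further: plate controls were DMSO with enzyme for no effect and no enzyme buffer wells for full effect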
SENP8 conf: SENP8 protease inhibitors, retest, confirmation, biochemical, luminescence, single concentration. shares compounds with SENP7 inh. Recombinant SENP8, Z-RLRGG-aminoluciferin luminescence, 60 min. inhibition, % at 12.5 µM. 40% of 6,200 active. AID 488912, 2010;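 active means mean inhibition across replicates above about 50%, limit read from the data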
SENP6 confirm: SENP6 protease inhibitors, confirmation, biochemical, luminescence, single concentration; AID 488915, 2010; 58% of 6,200 active; recombinant SENP6, Z-RLRGG-aminoluciferin luminescence; shares compounds with SENP7 inh; inhibition, % at 12.5 µM
SENP7 confirm: SENP7 protease inhibitors, retest, confirmation, biochemical, luminescence, single concentration | inhibition, % at 12.5 µM | AID 488917, 2010 | 69% of 6,200 active | recombinant SENP7, Z-RLRGG-aminoluciferin luminescence, 40 min | shares compounds with SENP7 inh
Casp3 SENP sel: caspase-3 protease inhibitors, confirmation, selectivity assay for SENP inhibitor project, biochemical, single concentration. shares compounds with SENP7 inh. purified caspase-3, Z-DEVD-aminoluciferin luminescence, 60 min. inhibition, % at 12.5 µM. 60% of 6,200 active. AID 488918, 2010;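 active means mean inhibition above about 50%, limit read from the data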;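 further: plate controls were enzyme with DMSO for no effect and wells without caspase-3 for full effect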
SENP luc ctr: interferes with luciferase luminescence in SENP counter-screen; shares compounds with SENP7 inh; Pre-incubated SENP8/Z-RLRGG-aminoluciferin, luciferase luminescence interference; inhibition, % at 12.5 µM; 39% of 6,200 active;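 active means mean inhibition above about 50% when retested at one dose, limit read from the data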;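 further: plate controls were DMSO wells with completed reaction for no effect and substrate without enzyme for full effect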
Numbers without * were called inactive; i = inactive; nt = not tested or not shown. Shown are actives, neighbours in structure and some others; about 2.6% of the full set was active somewhere.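 How the source made its calls, unless noted: active means mean inhibition above about 50% in the one-dose retest (limit read from the data); inactive means the rest.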

SMILES	SENP8 block-1	SENP1 inh	UCH37 inh	SENP8 block-2	SENP6 inh	SENP7 inh	SENP8 conf	SENP6 confirm	SENP7 confirm	Casp3 SENP sel	SENP luc ctr
Fc1ccc(Nc2nc(-c3cccnc3)cs2)cc1	2	2	-1	1	25	34	nt	nt	nt	nt	nt
Cc1cc(NN=Cc2ccccc2)nc(N)n1	nt	nt	6	nt	nt	nt	nt	nt	nt	nt	nt
C/C(C=NNC(=O)Cn1cnc2c1c(=O)n(C)c(=O)n2C)=C\c1ccco1	nt	nt	10	nt	nt	nt	nt	nt	nt	nt	nt
Cc1ccsc1/C=N\NC(=O)c1ccc2c(c1)OCO2	14	2	nt	11	49	50*	37	34	72*	74*	-1
COC(=O)/C(=C/C(=O)c1ccccc1)Nc1ccc(OC)cc1	nt	nt	4	nt	nt	nt	nt	nt	nt	nt	nt
Cc1csc(NC(=O)c2cc3c(s2)CCC3)n1	82*	0	1	-78	90*	87*	89*	88*	99*	89*	91*
S=C(Nc1ccccc1)Nc1ccccn1	nt	2	nt	11	nt	nt	nt	nt	nt	nt	nt
CC(CC1(O)C(=O)N(C)c2ccccc21)=NO (centres undefined)	nt	nt	3	nt	nt	nt	nt	nt	nt	nt	nt
CCCc1nnc(NC(=O)CC(=O)Nc2ccccc2C(=O)O)s1	43	1	-1	0	61*	38	65*	61*	84*	87*	60*
COc1cccc(C(=O)Nc2nc3ccccc3[nH]2)c1	90*	18	-5	-1	94*	95*	6	93*	102*	96*	17
O=C1CCC(=O)N1c1ccc(NC2CCN(Cc3ccccc3)CC2)c([N+](=O)[O-])c1	0	5	7	37	-8	9	nt	nt	nt	nt	nt
CCCc1cc(C(=O)Nc2cccc(Cl)c2)no1	90*	1	0	5	98*	93*	94*	96*	102*	92*	90*
COc1ccc(C(=O)Nc2ccc3ccccc3n2)c(OC)c1OC	66*	1	-1	-37	82*	86*	58*	46	57*	45	5
CCOC(=O)c1sc2ccccc2c1OC(=O)c1ccc(C)cc1	-6	2	2	7	-2	-10	nt	nt	nt	nt	nt
CCSc1nsc(NC(=O)Nc2ccccc2F)n1	36	0	0	11	65*	50	28	42	79*	48	15
CC(CCc1ccc2c(c1)OCO2)=NNC(=O)c1ccc(C)cc1C	nt	nt	-2	nt	nt	nt	nt	nt	nt	nt	nt
O=c1oc2cc(O)ccc2cc1-c1ccccc1	91*	-23	i	-363	90*	88*	94*	94*	99*	92*	92*
N#Cc1c(NC(=O)CSc2nc(N)cc(=O)[nH]2)sc2c1CCCCCC2	-6	1	0	19	-24	1	nt	nt	nt	nt	nt
CC1(C)Cc2c(sc(N=CN3CCCC3)c2C#N)C(C)(C)N1	nt	nt	8	nt	nt	nt	nt	nt	nt	nt	nt
C(=NNc1nc(N2CCCC2)nc(N2CCCC2)n1)c1ccncc1	nt	nt	-9	nt	nt	nt	nt	nt	nt	nt	nt
